One may read the clearance as the volume of plasma or blood freed of the substance per unit of time. Low readings indicate inefficient removal, high ones efficient removal. As a reminder, the pIC50 is the IC50 on a negative log10 scale, so that one unit is a factor of ten. The term Tmax denotes the time from dosing to the highest level. For orientation: Cmax means the maximum level reached in the sampled fluid or tissue.

From ChEMBL document CHEMBL4038305, “Benzoxaborole Antimalarial Agents. Part 5. Lead Optimization of Novel Amide Pyrazinyloxy Benzoxaboroles and Identification of a Preclinical Candidate” (J Med Chem, 2017) come the findings set out here.

Data set [1] concerns Plasmodium berghei. Description: Antimalarial activity against Plasmodium berghei infected in Swiss Webster mouse assessed as mouse survival rate at 100 mg/kg administered once daily via oral gavage for 4 consecutive days beginning 1 hr after infection measured on day 19 post infection relative to control. Type of data set: functional. Put shortly:
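Mice given an intraperitoneal injection of P. berghei-infected erythrocytes taken from a previously infected animal. Oral dosing once daily for 4 consecutive days, starting 1 h after infection. Vehicle: polyethylene glycol 300/propylene glycol/water (weight ratio 55/25/20). Percent survival recorded daily from day 4 to day 20. Chloroquine 30 mg/kg and vehicle-only groups served as controls.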

The test system of data set [2] is Rattus norvegicus. Description: Genotoxicity in rat assessed as micronuclei in polychromatic erythrocyte cells in bone marrow at 500 to 2000 mg/kg administered via oral gavage measured after 24 to 48 hrs post dose by micronucleus assay. The class given is toxicity, organism-based. The note with it: in vivo.
In data set [3] the test system is Plasmodium berghei. Description: Antimalarial activity against Plasmodium berghei infected in Swiss Webster mouse assessed as mouse survival rate at 3 mg/kg administered once daily via oral gavage for 4 consecutive days beginning 1 hr after infection measured on day 7 post infection relative to control. Type of data set: functional. Put shortly:
(§1)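 P. berghei-infected erythrocytes taken from a previously infected mouse were injected intraperitoneally. Oral dosing, once daily for 4 consecutive days, began 1 h after infection, in polyethylene glycol 300/propylene glycol/water (55/25/20 by weight). Chloroquine at 30 mg/kg was the positive control, with a vehicle-only group. Percent survival was recorded daily from day 4 to day 20.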

Data set [4] deals with Plasmodium berghei. Description: Antimalarial activity against Plasmodium berghei infected in Swiss Webster mouse assessed as mouse survival rate at 3 mg/kg administered once daily via oral gavage for 4 consecutive days beginning 1 hr after infection measured on day 5 post infection relative to control. Type of data set: functional. Put shortly: as §1
Data set [5] concerns Escherichia coli. Description: Genotoxicity in Escherichia coli WP2uvrA assessed as number of revertants per plate at 500 ug/plate in absence of rat liver S9 fraction by Ames test (reference value: 45 +/- 9). Type of data set: toxicity. For orientation: The Ames test detects mutagens through reverse mutation in bacteria.
The test system of data set [6] is Salmonella typhimurium. Description: Genotoxicity in Salmonella typhimurium TA1535 assessed as number of revertants per plate at 15 ug/plate in absence of rat liver S9 fraction by Ames test (reference value: 10 +/- 3). The class given is toxicity. The note with it: salmonella enterica subsp. enterica serovar typhimurium.
Data set [7] can be described thus: Clearance in Sprague-Dawley rat at 5 mg/kg, iv by HPLC/MS analysis. The class given is ADME, organism-based. To be noted: in vivo. Put shortly:
(§2)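 Female CD-1 mice, male SD rats and beagle dogs received 5 mg/kg either iv or by oral gavage. Vehicle was PEG 300/propylene glycol/water (55/25/20, pH 6). Blood was sampled and drug measured by HPLC-MS/MS.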

Data set [8] deals with Salmonella typhimurium. Description: Genotoxicity in Salmonella typhimurium TA98 assessed as number of revertants per plate at 500 ug/plate in presence of rat liver S9 fraction by Ames test (reference value: 19 +/- 8). Type of data set: toxicity. The note with it: salmonella enterica subsp. enterica serovar typhimurium.
The next data set concerns Plasmodium falciparum. Description: Antimalarial activity against Plasmodium falciparum TM90C2A infected in human erythrocytes assessed as reduction in [3H]-hypoxanthine incorporation preincubated for 24 hrs followed by [3H]-hypoxanthine addition measured after 24 hrs by scintillation counting method. Type of data set: functional, cell-based.
The subject of data set [9] is Salmonella typhimurium. Description: Genotoxicity in Salmonella typhimurium TA100 assessed as number of revertants per plate at 1.5 ug/plate in presence of rat liver S9 fraction by Ames test (reference value: 141 +/- 1). The class given is toxicity. To be noted: salmonella enterica subsp. enterica serovar typhimurium.
A short description of data set [10]: Terminal half life in Beagle dog at 5 mg/kg, po via gavage by HPLC/MS analysis. Type of data set: ADME, organism-based, Canis lupus familiaris. The note with it: in vivo, read-out: beta t1/2 (converted). Put shortly:
(§3)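 Female CD-1 mice, male SD rats or beagle dogs given 5 mg/kg by iv injection or oral gavage. Formulation was PEG300/propylene glycol/water 55/25/20, pH 6. Blood samples analysed by HPLC–MS/MS; parameters include AUC0-inf extrapolated to infinity and terminal half-life.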

Data set [11] is described as follows: Tmax in Sprague-Dawley rat plasma at 5 mg/kg, po via gavage by HPLC/MS analysis. The class given is ADME, organism-based.
The subject of data set [12] is Salmonella typhimurium. Description: Genotoxicity in Salmonella typhimurium TA1535 assessed as number of revertants per plate at 150 ug/plate in presence of rat liver S9 fraction by Ames test (reference value: 10). The class given is toxicity. The note with it: salmonella enterica subsp. enterica serovar typhimurium.
Data set [13] has as its system Escherichia coli. Description: Genotoxicity in Escherichia coli WP2uvrA assessed as number of revertants per plate at 5000 ug/plate in presence of rat liver S9 fraction by Ames test (reference value: 42 +/- 6). The class given is toxicity.
Data set [14] in a line: Cmax in Sprague-Dawley rat plasma at 5 mg/kg, po via gavage by HPLC/MS analysis. Type of data set: ADME, organism-based. On the set-up: dose 5 mg/kg, route oral. In outline: as §2
Data set [15] relates to Salmonella typhimurium. Description: Genotoxicity in Salmonella typhimurium TA100 assessed as number of revertants per plate at 15 ug/plate in absence of rat liver S9 fraction by Ames test (reference value: 154 +/- 9). The class given is toxicity. To be noted: salmonella enterica subsp. enterica serovar typhimurium.
The test system of data set [16] is Rattus norvegicus. Description: Genotoxicity in rat assessed as micronucleated polychromatic erythrocytes in bone marrow at 2000 mg/kg administered via oral gavage measured after 48 hrs post dose by micronucleus assay (reference value: 0.10 +/- 0.01%). The class given is toxicity, organism-based. The note with it: in vivo.
The test system of data set [17] is Salmonella typhimurium. Description: Genotoxicity in Salmonella typhimurium TA1535 assessed as number of revertants per plate at 5 ug/plate in presence of rat liver S9 fraction by Ames test (reference value: 10). The class given is toxicity. To be noted: salmonella enterica subsp. enterica serovar typhimurium.
Data set [18] has as its system Lymphocyte. Description: Genotoxicity in human lymphocytes assessed as replication index at 80 ug/mL after 3 hrs in absence of rat liver S9 fraction by micronucleus assay relative to control. The class given is toxicity, cell-based. In outline: (§4)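 Human lymphocytes exposed for 3 h with or without rat liver S9, or 28 h without S9, with 1% DMSO as vehicle control. Replication index = (binucleated + 2 × multinucleated cells)/total cells. Cytotoxicity (%) = 100 − (RI treated/RI vehicle) × 100.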

Data set [19] relates to Salmonella typhimurium. Description: Genotoxicity in Salmonella typhimurium TA1537 assessed as number of revertants per plate at 500 ug/plate in absence of rat liver S9 fraction by Ames test (reference value: 19 +/- 9). The class given is toxicity. The note with it: salmonella enterica subsp. enterica serovar typhimurium.
Data set [20] deals with Salmonella typhimurium. Description: Genotoxicity in Salmonella typhimurium TA1535 assessed as number of revertants per plate at 1.5 ug/plate in presence of rat liver S9 fraction by Ames test (reference value: 10). Type of data set: toxicity. To be noted: salmonella enterica subsp. enterica serovar typhimurium.
Data set [21] in a line: Volume of distribution at steady state in Beagle dog at 5 mg/kg, iv by HPLC/MS analysis. Type of data set: ADME, organism-based, Canis lupus familiaris. To be noted: in vivo, read-out: Vdss.
A short description of data set [22]: Terminal half life in Beagle dog at 5 mg/kg, iv by HPLC/MS analysis. Type of data set: ADME, organism-based, Canis lupus familiaris. To be noted: in vivo, read-out: beta t1/2 (converted). In outline: as §3
Data set [23] has as its system Lymphocyte. Description: Genotoxicity in human lymphocytes assessed as replication index at 80 ug/mL after 28 hrs in absence of rat liver S9 fraction by micronucleus assay relative to control. The class given is toxicity, cell-based. In outline: as §4
The test system of data set [24] is Salmonella typhimurium. Description: Genotoxicity in Salmonella typhimurium TA98 assessed as number of revertants per plate at 5 ug/plate in absence of rat liver S9 fraction by Ames test (reference value: 14 +/- 6). The class given is toxicity. The note with it: salmonella enterica subsp. enterica serovar typhimurium.
A short description of data set [25]: Oral bioavailability in Beagle dog at 5 mg/kg by HPLC/MS analysis. The class given is ADME, organism-based, Canis lupus familiaris. The note with it: in vivo. In outline: as §3
In data set [26] the test system is Salmonella typhimurium. Description: Genotoxicity in Salmonella typhimurium TA98 assessed as number of revertants per plate at 50 ug/plate in presence of rat liver S9 fraction by Ames test (reference value: 19 +/- 8). The class given is toxicity. To be noted: salmonella enterica subsp. enterica serovar typhimurium.
In data set [27] the test system is Salmonella typhimurium. Description: Genotoxicity in Salmonella typhimurium TA1537 assessed as number of revertants per plate at 150 ug/plate in presence of rat liver S9 fraction by Ames test (reference value: 11 +/- 4). To be noted: salmonella enterica subsp. enterica serovar typhimurium. The class given is toxicity.
Data set [28] deals with Salmonella typhimurium. Description: Genotoxicity in Salmonella typhimurium TA1535 assessed as number of revertants per plate at 500 ug/plate in presence of rat liver S9 fraction by Ames test (reference value: 10). Type of data set: toxicity. The note with it: salmonella enterica subsp. enterica serovar typhimurium.

pIC50: −log10 of the molar value.

For `Cc1c(Oc2cnc(C(=O)N3CC(O)(C(C)C)C3)cn2)ccc2c1B(O)OC2`, in the data set with Plasmodium berghei [1], the survival at 100 mg/kg turned out to be 80%.

Turning to `Cc1c(Oc2cnc(C(=O)NCCO)cn2)ccc2c1B(O)OC2`, the Activity entry in the data set on Rattus norvegicus [2] is “Non-Toxic”.

As for `Cc1c(Oc2cnc(C(=O)NC(C)CO)cn2)ccc2c1B(O)OC2` (centres undefined), the survival at 3 mg/kg in the data set with Plasmodium berghei [3] and in the data set with Plasmodium berghei [4] was 60% each time.

As for `Cc1c(Oc2cnc(C(=O)N3CC(C)(O)C3)cn2)ccc2c1B(O)OC2`, the Activity in the data set on Escherichia coli [5] came to 55; in the data set on Salmonella typhimurium [6] it was 13; in the data set with Salmonella typhimurium [8], 18; in the data set on Salmonella typhimurium [9], 150; in the data set with Salmonella typhimurium [12] it was 15; in the data set on Escherichia coli [13], 34. Besides, the Activity in the data set on Salmonella typhimurium [15] is listed as 126; with Rattus norvegicus [16], 0.1%; with Salmonella typhimurium [17] it was 16; in the data set with Lymphocyte [18], 3%; with Salmonella typhimurium [19], 14; in the data set with Salmonella typhimurium [20] it was 9. The Activity in the data set with Lymphocyte [23] worked out at 7%; with Salmonella typhimurium [24], 12; with Salmonella typhimurium [26] it was 17; in the data set with Salmonella typhimurium [27], 12; in the data set with Salmonella typhimurium [28] it was 6. For the same compound, the clearance in data set [7] was 3.88 mL/min/kg. Also, the pIC50 in the data set with Plasmodium falciparum was 7.19. In addition, the results for the half-life in data set [10] and in data set [22] were 9.5 h and 6.9 h, respectively. Further, the Tmax in data set [11] stood at 3.5 h. The Cmax in [14] worked out at 1700 ng/mL. Besides, the Vd in [21] came out at 0.29 L/kg. Besides, in data set [25], the bioavailability was determined as 127%.
